CSN deneddyl inh: blocks human CSN-mediated cullin deneddylation; Q92905; Purified CSN, SCF-Nedd8-OG deneddylation, fluorescence polarization; inhibition, % at 12.5 µM; 360,000 compounds, 0.38% hits; AID 651999;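 active = pattern-corrected inhibition above about 35%, with an unprinted fluorescence ratio check between 0.5 and 1.5, limit read from the data, passing the limit was not always enough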;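 also: 0% = enzyme with substrate and 100% = substrate without enzyme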
Target sequence (Q92905 whole entry, looked up, one chain of several): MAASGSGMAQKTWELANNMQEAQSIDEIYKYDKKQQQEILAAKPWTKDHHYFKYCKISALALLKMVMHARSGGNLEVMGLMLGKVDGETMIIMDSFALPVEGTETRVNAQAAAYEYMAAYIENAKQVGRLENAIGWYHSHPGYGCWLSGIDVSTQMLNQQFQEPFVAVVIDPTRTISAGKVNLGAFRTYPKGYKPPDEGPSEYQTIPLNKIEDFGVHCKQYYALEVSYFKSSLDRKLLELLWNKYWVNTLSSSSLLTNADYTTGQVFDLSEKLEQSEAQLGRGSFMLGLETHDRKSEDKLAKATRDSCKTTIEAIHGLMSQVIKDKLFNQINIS
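test system = HEK293T-derived human Csn5 enzyme | amount = 0.24 nM Csn5 enzyme, final concentration | medium = Tris/NaCl/DTT buffer, pH 7.5 | schedule = 90 min reaction at room temperature | signal = FP | evaluation = inhibition of Csn5 cleavage, % | compound dosing = single dose of 12.5 µM compound with 0.25% DMSO | probe or stimulus = 10 nM SCFSkp2-Nedd8OG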
TPT1 inhibitor: C. albicans TPT1 enzyme inhibition. recombinant caTPT1, FP RNA substrate dephosphorylation. inhibition, % at 5 µM. AID 1962. 300,000 compounds, 0.81% hits;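 active = inhibition above the mean of all tested compounds plus 3 SD, set per screening campaign, cut at about 24% in these data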;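 also: plate controls were DMSO alone for no effect and ferristatin control at 100 nM for full effect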
HNF4A DNA FP: change in binding of human HNF4 alpha to DNA | activity change, % at 10 µM | 360,000 compounds, 0.3% hits | P41235 | HNF4a-FITC DNA binding, fluorescence polarization, 1 h; in the data active = activity change above about 30%, passing the limit was not always enough
Rpn11 block: inhibitors of human proteasome Rpn11; inhibition, % at 20 µM; O00487; 360,000 compounds, 0.59% hits; AID 588493; human 26S proteasome, Ub4-pepOG fluorescence polarization; 20S core pre-blocked with epoxomicin;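 active = inhibition at 20 µM, scaled to each plate's controls, above about 33%, limit read from the data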
Target sequence (O00487 whole entry, looked up): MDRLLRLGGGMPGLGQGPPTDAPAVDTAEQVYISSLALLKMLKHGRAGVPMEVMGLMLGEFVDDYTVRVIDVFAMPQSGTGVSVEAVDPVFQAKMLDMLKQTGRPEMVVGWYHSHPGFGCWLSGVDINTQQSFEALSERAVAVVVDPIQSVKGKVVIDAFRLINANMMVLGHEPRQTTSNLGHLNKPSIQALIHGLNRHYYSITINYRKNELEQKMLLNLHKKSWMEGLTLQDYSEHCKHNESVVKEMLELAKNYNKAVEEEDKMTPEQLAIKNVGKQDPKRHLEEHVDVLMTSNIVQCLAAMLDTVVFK
caTPT1 confirm: confirmation of Candida albicans TPT1 inhibitors; shares compounds with TPT1 inhibitor; recombinant caTPT1, fluorescence polarization, RNase T1 coupled; inhibition, % at 5 µM; 2,400 compounds, 74% hits; AID 2149;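 active = inhibition above the primary screen limit, the mean inhibition of all tested compounds plus 3 SD, cut at about 25% in these data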
RNase T1 counter: counter-screen for TPT1 inhibitors: inhibitors of Aspergillus oryzae RNase T1; 2,400 compounds, 83% hits; RNase T1 cleavage, fluorescence polarization, 1536-well; inhibition, % at 5 µM; shares compounds with TPT1 inhibitor;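 active = inhibition above the solvent-only control well mean plus 3 SD, limit set per screening run, cut at about 23% in these data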;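 also: plate controls were DMSO wells with enzyme for no effect and wells without RNase T1 for full effect; inhibitors block cleavage so intact labeled substrate keeps polarization high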
An asterisk follows results filed as active; . = no result shown; + = active, no number. An excerpt weighted towards active compounds, which were near 1.5% of everything screened.

SMILES | CSN deneddyl inh | TPT1 inhibitor | HNF4A DNA FP | Rpn11 block | caTPT1 confirm | RNase T1 counter
CCOC(=O)/C(C#N)=C\C=C1C=CN(C)C=C1 | 123 | 158* | 164 | . | 173* | 167*
NNc1nc(-c2ccccc2Cl)nc2ccccc12 | 5 | 31* | 1 | 11 | 20 | 33*
COc1ccc(-n2nnnc2SCC(=O)c2cc3ccccc3o2)cc1 | 4 | 32* | 3 | 20 | 26* | 35*
CN(C)c1ccc(/C=C(\C#N)C(=O)Nc2nc3c(s2)CCN(Cc2ccccc2)C3)cc1 | 29 | + | 66 | . | 132* | 146*
Cc1ccc(SCCNC(=O)CN2C(=O)c3ccccc3S2(=O)=O)cc1 | 2 | -2 | 0 | 0 | . | .
O=C(O)c1cccc2c1C(=O)c1ccccc1-2 | 2 | 0 | -5 | -2 | . | .
COc1cccc(C(=O)CN2C(=O)C(C)(C)Oc3ccc(C(=O)N4CCOCC4)cc32)c1 | -2 | -3 | 3 | -1 | . | .
O=C1/C(=C\c2cc([N+](=O)[O-])ccc2O)SC(=S)N1Cc1ccc(Cl)cc1 | -73 | 43* | 59 | . | 47* | 57*
N#Cc1c(N)n(CCNC(=O)c2ccc(Cl)cc2)c2nc3ccccc3nc12 | 3 | 27* | 6 | 15 | 24 | 30*
Cc1cccc(N=Cc2cc3c(cc2[N+](=O)[O-])OCO3)c1 | 3 | 14 | 0 | 3 | . | .
Cc1ccc(C(=O)CSc2nc(N)cc(=O)[nH]2)cc1C | -7 | -2 | -2 | 2 | . | .
Cc1cc(/C=c2/sc3nc4ccccc4n3c2=O)c(C)n1-c1ccccn1 | 4 | 5 | 7 | 33 | . | .
Nc1ccc2ccccc2c1[N+](=O)[O-] | 1 | . | 0 | 4 | . | .
C#CCn1c(=NC(=O)c2cc(Cl)sc2Cl)sc2cc(S(N)(=O)=O)ccc21 | 1 | 6 | -4 | 20 | . | .
CC(C)CC(=O)Nc1nnc(SCC(=O)Nc2nccs2)s1 | 2 | -6 | -2 | 6 | . | .
Cn1c(N)c(-c2ccccc2)c2ccc([N+](=O)[O-])cc2c1=O | 15 | 84* | 99* | . | 89* | 92*
CN1CCc2c(sc(/N=C/c3c[nH]c4ccccc34)c2C#N)C1 | 70 | 44* | 77 | . | 43* | 53*
O=C(NCCN1CCOCC1)c1ccc(Cl)cc1 | 2 | -1 | -2 | 0 | . | .
Cc1ccc(C)c(NC(=O)CN(C)C(=O)c2ccccc2OCc2c(C)noc2C)c1 | 0 | . | 2 | -1 | . | .
c1ccc(C2Oc3ccccc3C3CC(c4cccs4)=NN32)cc1 (centres undefined) | 15 | 49* | 20 | . | 57* | 69*
CCSc1ncc(/C=N/Nc2ccc([N+](=O)[O-])cc2)n1C | 6 | 56* | 9 | 29 | 57* | 66*
COc1ccc(S(=O)(=O)N2CCOCC2)cc1NC(=O)c1ccc(=O)[nH]c1 | -2 | . | -2 | -1 | . | .
CC(C)(C)c1ccc2c(c1)N(CC(=O)N1CCCC1)C(=O)CO2 | 4 | 3 | 0 | 5 | . | .
COc1ccc(OCCCC(=O)Nc2nc(C)c(C(C)=O)s2)cc1 | -5 | -1 | 3 | -3 | . | .
O=C(Nc1ccccc1)SC1CCCCC1 | 1 | . | 2 | 1 | . | .
SMILES | CSN deneddyl inh | TPT1 inhibitor | HNF4A DNA FP | Rpn11 block | caTPT1 confirm | RNase T1 counter
NC(=S)N/N=C/c1ccc(-c2ccc([N+](=O)[O-])cc2)o1 | 3 | 27* | 6 | 26 | 36* | 47*
CCc1nc2ccc(C(=O)Nc3cccc(OC)c3)cn2c1N(CC)CCOC | 1 | . | 2 | 2 | . | .
Cc1cc(C)c2nc(Nc3nc(-c4ccccc4)cc(=O)[nH]3)nc(C)c2c1 | 4 | 2 | 4 | 6 | . | .
CCOC(=O)C(C)Sc1nc(-c2ccco2)cc(C(F)(F)F)c1C#N (centres undefined) | 3 | 26* | 10 | 28 | 14 | 20
O=C1NC(=O)N(c2ccccc2)C1=O | 3 | -3 | -3 | -5 | . | .
O=C(CC1Nc2ccccc2NC1=O)NCCc1ccccc1 (centres undefined) | 3 | -6 | 7 | 34 | . | .
Cn1c(=O)oc2cc(S(=O)(=O)N3CCN(c4cccc(Cl)c4)CC3)ccc21 | 16 | 81* | 16 | . | 24* | 33*
Cc1ccc(C)n1-c1cccc(C(=O)Nc2ccccc2)c1 | 4 | 38* | 1 | -4 | 40* | 50*
CCOC(=O)c1[nH]c(C)c(C(=O)Nc2ccc(C)c(F)c2)c1C | 1 | 0 | 2 | 3 | . | .
O=C1/C(=C/c2ccc(N3CCCC3)cc2)NC(=S)N1C1CC1 | 134 | 162* | 169 | . | 169* | 153*
COc1cccc(C2CCCCN2Cc2nc(-c3ccc(C)o3)oc2C)c1 (centres undefined) | 10 | 27* | 9 | 17 | 31* | 41*
CC(=O)N1C(=O)C(=C2C=C(C)OC(C)=C2)c2ccccc21 | 31 | 27* | 138 | . | 72* | 55*
COc1cccc(-c2cnc3c(NC(C)=O)cc(-c4ccc(S(C)(=O)=O)cc4)cn23)c1 | 9 | . | 2 | 4 | . | .
O=c1c(/C=C(\O)c2ccccc2)nc2ccccc2n1-c1ccccc1 | 19 | 119* | 46* | -4 | 86* | 95*
CC1=C(C#N)C(=O)N(C2CCS(=O)(=O)C2)C(=O)/C1=C\c1ccco1 (centres undefined) | . | 74* | . | . | 85* | 10
COc1ccc(-c2n(Cc3ccccc3)c3ccccc3[n+]2Cc2ccccc2)cc1 | 4 | 0 | 5 | 0 | . | .
O=C(NCCc1ccccc1)c1cnc2sccn2c1=O | 1 | 33* | 2 | 5 | 9 | 10
c1ccc(-c2nc(-c3ccco3)n3ccccc23)cc1 | 13 | 28* | -21 | -34 | 25* | 30*
CCOC(=O)CCCCCC(=O)Nc1ccc2c(c1)C(=O)N([C@@H](C)CO)C[C@@H](C)[C@H](CN(C)S(=O)(=O)c1cccs1)OCCCC[C@H](C)O2 | -1 | . | 2 | 4 | . | .
Cn1c(C(=O)NC2CCCCCC2)cc2c(=O)n(C)c3ccccc3c21 | -2 | -4 | -1 | -7 | . | .
CCOC(=O)c1ccc2c(c1)nc(SCC(=O)c1cc3ccccc3o1)n2CC | 3 | 33* | 4 | 22 | 15 | 24*
COc1ccc(-n2c(C)cc(/C=C3\SC(=S)N(Cc4ccco4)C3=O)c2C)cc1 | 30 | 122* | 54* | . | 122* | 123*
Cc1cc2ncc(-c3cccc(Cl)c3)cn2n1 | -2 | -2 | 7 | -7 | . | .
C/C(=N/NC(=O)c1ccncc1)c1cc2ccc(O)cc2oc1=O | -79 | 60* | -89 | -12 | -11 | 9
CN1CCc2c(sc(NC(=O)c3ccc(S(=O)(=O)N4CCCCCC4)cc3)c2C(N)=O)C1 | 22 | 119* | 37 | 62* | 126* | 125*
COc1ccc(CN=Cc2[nH]c3ccc(Br)c(Cl)c3c2O)cc1 | 11 | 88* | 64 | . | 136* | 131*
N#C/C(=C\C=C\c1ccccc1)c1nc(-c2ccc3c(c2)OCO3)cs1 | 3 | 37* | -19 | -29 | 36* | 47*
